Assay [1] concerns Canis familiaris. The assay can be described thus: Tissue concentration in dog blood 0.5 hr after iv administration. It is filed as functional, Canis lupus familiaris. The method in brief:
(§1)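 Dogs given ³H tracer (92–100 μCi) as iv cephalic-vein bolus in 2.0 mL sterile acetate buffer pH 4.5; 1–3 dogs per time point. Killed 30 min (or 24 h) later by iv pentobarbital; duplicate tissue samples oxidized and liquid-scintillation counted with background and efficiency correction. Expressed as % kg dose/g; ratio = left ventricle to blood.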

The subject of assay [2] is Canis familiaris. Description: Tissue concentration in dog blood 24 hr after iv administration. The assay is classed as functional, Canis lupus familiaris. The essentials:
(§2)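 Dogs (one to three per time point) received bolus cephalic vein injection of 92–100 μCi ³H tracer in 2.0 mL sterile acetate buffer pH 4.5; sacrificed 30 min or 24 h later by iv sodium pentobarbital. Duplicate organ samples oxidized and liquid-scintillation counted with background/efficiency correction; % kg dose/g ± SEM; heart ratio uses left ventricle/blood.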

Assay [3] concerns Canis familiaris. Description: Tissue concentration in dog heart 0.5 hr after iv administration. It is filed as functional, Canis lupus familiaris. The method in brief: as §2
The subject of assay [4] is Canis familiaris. The assay can be described thus: Tissue concentration in dog heart 24 hr after iv administration. It is filed as functional, Canis lupus familiaris. The essentials:
as §2

The test system of assay [5] is Canis familiaris. Description: (§3) Tissue concentration in dog left ventricle to blood ratio 0.5 hr after iv administration. It is filed as functional, Canis lupus familiaris. The method in brief: as §2
Assay [6] relates to Canis familiaris. Description: Tissue concentration in dog liver 0.5 hr after iv administration. The assay is classed as functional, Canis lupus familiaris. The method in brief:
as §1

The subject of assay [7] is Canis familiaris. The assay can be described thus: Tissue concentration in dog liver 24 hr after iv administration. It is filed as functional, Canis lupus familiaris. The method in brief:
as §2

Assay [8] concerns Canis familiaris. Description: Tissue concentration in dog lung 0.5 hr after iv administration. It is filed as functional, Canis lupus familiaris. The method in brief: as §2
For assay [9], the system named is Canis familiaris. Description: Tissue concentration in dog lung 24 hr after iv administration. The assay is classed as functional, Canis lupus familiaris. The method in brief:
as §2

Assay [10] relates to Canis familiaris. Description: Tissue concentration in dog spleen 0.5 hr after iv administration. The assay is classed as functional, Canis lupus familiaris. The method in brief:
as §2

Assay [11] concerns Canis familiaris. Description: Tissue concentration in dog spleen 24 hr after iv administration. It is filed as functional, Canis lupus familiaris. The method in brief: as §2
The subject of assay [12] is Canis familiaris. The assay can be described thus: Tissue concentration in dog left ventricle to blood ratio 24 hr after iv administration. The assay is classed as functional, Canis lupus familiaris. The essentials:
as §2

In assay [13] the test system is Rattus norvegicus. Description: Neuronal selectivity expressed as Concentration in spleen after iv administration in rat, pretreated with 6-hydroxydopamine (control = 1.88+/-0.25). It is filed as functional, organism-based.
Assay [14] deals with Rattus norvegicus. Description: Neuronal selectivity expressed as Concentration in blood after iv administration in rat, pretreated with 6-hydroxydopamine (control = 0.062+/-0.012). The assay is classed as functional, organism-based.
For assay [15], the system named is Rattus norvegicus. Description: Neuronal selectivity expressed as Concentration in left atrium after iv administration in rat, pretreated with 6-hydroxydopamine (control = 5.26+/-0.43). The settings on record: Cardiac atrium. The assay is classed as functional, organism-based.
For assay [16], the system named is Rattus norvegicus. The assay can be described thus: Neuronal selectivity expressed as Concentration in left ventricle after iv administration in rat, pretreated with 6-hydroxydopamine (control = 5.38+/-0.39). Particulars: Heart left ventricle. It is filed as functional, organism-based.
The subject of assay [17] is Rattus norvegicus. The assay can be described thus: Neuronal selectivity expressed as Concentration in right atrium after iv administration in rat, pretreated with 6-hydroxydopamine (control = 5.19+/-0.14). It is filed as functional, organism-based. Particulars: Cardiac atrium.
Assay [18] has as its system Rattus norvegicus. Description: Neuronal selectivity expressed as Concentration in right ventricle after iv administration in rat, pretreated with 6-hydroxydopamine (control = 6.10+/-0.45). It is filed as functional, organism-based. The settings on record: Heart right ventricle.
The species entered for assay [19] is Rattus norvegicus. Description: Percente change in thallium-201 concentration in left atrium of sympathectomized rat, pretreated with 6-hydroxydopamine. The assay is classed as functional, Cardiac atrium. The essentials: (§4)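 Female Sprague-Dawley rats (200–300 g) given 6-hydroxydopamine HBr 100 mg/kg ip, freshly made in saline, 5 days before tracer; controls got vehicle. Thallium-201 (23–28 μCi) iv via femoral vein; decapitated 90 min later; tissue radioactivity counted; N = 6. Value is % change in treated versus control tissue concentration.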

The species named for assay [20] is Rattus norvegicus. The assay can be described thus: Percent change in thallium-201 concentration in left ventricle of sympathectomized rat, pretreated with 6-hydroxydopamine. It is filed as functional, Heart left ventricle. The method in brief:
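Blood-perfusion check in rats under same 6-hydroxydopamine protocol (100 mg/kg ip, 5 days before tracer): thallium-201 23–28 μCi iv via femoral vein, decapitation 90 min later, N = 6; percent change in tissue radioactivity of treated versus control rats.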

Assay [21] is filed under the species Rattus norvegicus. The assay can be described thus: Percent change in thallium-201 concentration in right atrium of sympathectomized rat, pretreated with 6-hydroxydopamine. The assay is classed as functional, Cardiac atrium. The method in brief: as §4
For assay [22], the species on record is Rattus norvegicus. The assay can be described thus: Percent change in thallium-201 concentration in spleen of sympathectomized rat, pretreated with 6-hydroxydopamine. The assay is classed as functional.
The species named for assay [23] is Rattus norvegicus. The assay can be described thus: Percent change in [3H]metaraminol concentration in blood of sympathectomized rat, pretreated with 6-hydroxydopamine.
The species named for assay [24] is Rattus norvegicus. Description: Percent change in [3H]metaraminol concentration in right ventricle of sympathectomized rat, pretreated with 6-hydroxydopamine.
In assay [25] the test system is Canis familiaris. The assay is described as §3. It is filed as functional, Canis lupus familiaris. The essentials: as §1
This is another data set of the same source.

For assay [26], the species on record is Rattus norvegicus. The assay can be described thus: Percentage change in thallium-201 in right ventricle of sympathectomized rat, pretreated with 6-hydroxydopamine. It is filed as functional, Heart right ventricle. The method in brief: as §4
Assay [27] is filed under the species Rattus norvegicus. The assay can be described thus: Percentage change in thallium-201 in spleen of sympathectomized rat, pretreated with 6-hydroxydopamine. The assay is classed as functional. The essentials:
as §4

The species named for assay [28] is Rattus norvegicus. The assay can be described thus: Percentage change in thallium-201 in blood of sympathectomized rat, pretreated with 6-hydroxydopamine. The assay is classed as functional. The method in brief:
as §4

The species named for assay [29] is Rattus norvegicus. The assay can be described thus: Percentage change in thallium-201 in left ventricle of sympathectomized rat, pretreated with 6-hydroxydopamine. The assay is classed as functional, Heart left ventricle. The essentials:
as §4

Data on 4 molecules can be found in ChEMBL document CHEMBL1124727, “Neuronal mapping of the heart with 6-[18F]fluorometaraminol” (1990).

As to `C[C@H](N)[C@H](O)c1cccc(O)c1` (stereo in doubt; form 1) [METARAMINOL], the “[3H] concentration” value with Canis familiaris [1] is 0.03 % kg dose g-1; in the assay on Canis familiaris [2] it was 0.008 % kg dose g-1; in the assay with Canis familiaris [3], 0.55 % kg dose g-1; in the assay on Canis familiaris [4] it was 0.59 % kg dose g-1; in the assay on Canis familiaris [5], 18; in the assay with Canis familiaris [6], 0.42 % kg dose g-1. For the same molecule, the “[3H] concentration” value in the assay with Canis familiaris [7] worked out at 0.13 % kg dose g-1; in the assay on Canis familiaris [8] it was 0.2 % kg dose g-1; in the assay on Canis familiaris [9], 0.03 % kg dose g-1; with Canis familiaris [10] it was 0.81 % kg dose g-1; in the assay with Canis familiaris [11], 0.5 % kg dose g-1; in the assay on Canis familiaris [12], 74.
With `C[C@H](N)[C@H](O)c1cccc(O)c1` (stereo in doubt; form 2), the Concentration was 0.46 % dose g-1 with Rattus norvegicus [13]; 0.158 % dose g-1 in the assay on Rattus norvegicus [14]; 0.75 % dose g-1 in the assay with Rattus norvegicus [15]; 1.05 % dose g-1 with Rattus norvegicus [16]; 0.86 % dose g-1 in the assay with Rattus norvegicus [17]; 1.32 % dose g-1 in the assay on Rattus norvegicus [18].
On to `C[C@H](N)[C@H](O)c1cccc(O)c1` (stereo in doubt; form 2) [METARAMINOL], for which the “[3H] concentration” value with Canis familiaris [2] is 0.009 % kg dose g-1; in the assay on Canis familiaris [3], 0.72 % kg dose g-1; in the assay with Canis familiaris [4] it was 0.51 % kg dose g-1; in the assay on Canis familiaris [5] it was 24; in the assay with Canis familiaris [7] it was 0.17 % kg dose g-1; in the assay with Canis familiaris [8], 0.13 % kg dose g-1. Besides, the “[3H] concentration” value in the assay with Canis familiaris [9] worked out at 0.05 % kg dose g-1; in the assay on Canis familiaris [10], 0.88 % kg dose g-1; with Canis familiaris [11], 0.73 % kg dose g-1; in the assay on Canis familiaris [12] it was 57. The Change is listed as -86% in the assay filed under Rattus norvegicus [19]; -86% in the assay listed under Rattus norvegicus [20]; -83% in the assay listed under Rattus norvegicus [21]; -76% in the assay filed under Rattus norvegicus [22]; 155% in the assay listed under Rattus norvegicus [23]; -80% in the assay filed under Rattus norvegicus [24].
Take `[3H][C@](O)(CN)c1ccc(O)c(O)c1` [[3H]NOREPINEPHRINE]: the “[3H] concentration” value in the assay with Canis familiaris [1] was 0.04 % kg dose g-1; in the assay with Canis familiaris [2], 0.017 % kg dose g-1; in the assay with Canis familiaris [3] it was 0.74 % kg dose g-1; in the assay with Canis familiaris [4], 0.16 % kg dose g-1; in the assay with Canis familiaris [25], 19; in the assay with Canis familiaris [6] it was 0.27 % kg dose g-1. The “[3H] concentration” value in the assay on Canis familiaris [7] worked out at 0.09 % kg dose g-1; with Canis familiaris [8] it was 0.18 % kg dose g-1; in the assay with Canis familiaris [9], 0.03 % kg dose g-1; with Canis familiaris [10], 0.81 % kg dose g-1; in the assay on Canis familiaris [11], 0.52 % kg dose g-1; with Canis familiaris [12], 9. Further, the Change in the assay listed under Rattus norvegicus [26] is on record as -92%; in the assay listed under Rattus norvegicus [27], -71%; in the assay listed under Rattus norvegicus [28], -20%; in the assay filed under Rattus norvegicus [29], -85%; in the assay listed under Rattus norvegicus [19] it was -92%; in the assay listed under Rattus norvegicus [21] it was -94%.
